From ChEMBL document CHEMBL1124464, “Peripherally acting enkephalin analogues. 2. Polar tri- and tetrapeptides” (1989)

How the values were obtained:
Assay type in all cases: functional
[1] = species on record: Cavia porcellus; experiment: Inhibition of electrically induced contractions on the guinea pig ileum; details: read-out: ED50 (the source's name)
Outline: (§1)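 Guinea pig ileum contractions evoked by coaxial stimulation at 0.1 Hz, 0.5-ms pulses, supramaximal voltage, recorded isometrically; dose-response curves built with 15-min washout between doses.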

[2] = system: Mus musculus; experiment: Antinociceptive activity of subcutaneously administered compound in acetic acid (AA) induced writhing mice; details: sc
Outline: (§2)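 Male TFW mice, groups of five to six, given drug subcutaneously (10 mL kg-1), then ip acetic acid 0.6% at 25 mL kg-1. Writhes counted for 5 min beginning 15 min after acetic acid. ED50 = dose reducing writhes 50% versus vehicle, by linear regression.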

[3] = system: Mus musculus; experiment: Antinociceptive activity of subcutaneously administered compound in phenyl-p-benzoquinone induced writhing mice
Outline: (§3)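 Groups of five to six female CD1 mice given drug subcutaneously (10 mL kg-1) 30 min before ip phenyl-p-benzoquinone 2.5 mg kg-1. Writhes (abdominal constrictions/hind-limb extensions) counted over 2.5 min from 10 min post-PBQ. ED50, the dose giving 50% fewer writhes than vehicle, from linear regression.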

[4] = system: Mus musculus; experiment: Antinociceptive activity of perorally administered compound (20 mg) in phenyl-p-benzoquinone induced writhing mice
Outline: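 Female CD1 mice (Charles River), groups of five to six, dosed orally by blunt intragastric needle (10 mL kg-1) 30 min before ip PBQ at 2.5 mg kg-1. Abdominal constrictions/hind-limb extensions were counted over 2.5 min starting 10 min after PBQ. ED50 is the dose halving writhes versus vehicle, estimated by linear regression.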

[5] = system: Rodentia sp.; experiment: Antinociceptive activity in the hot plate test (central activity) in rodents, when compound administered subcutaneously at 10 mg
Outline: (§4)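 Male CFLP mice, groups of five to six, placed on a copper surface held at 55 °C; latency to paw licking/shaking or jumping recorded, 30-s cut-off. Drug given subcutaneously at 10 mL kg-1. ED50 = dose doubling response latency versus vehicle, by parallel-line probit analysis.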

[6] = species on record: Mus musculus; experiment: Dose ratio in the presence and absence of the peripheral opioid antagonist in N-methyl-nalorphine in AA writhing mice
Outline: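 Acetic acid (0.6%, ip) writhing in male TFW mice; N-methylnalorphine 11.5 mg kg-1 ip 20 min before subcutaneous agonist. Writhes counted 5 min from 15 min post-irritant. Dose ratio taken as the shift between parallel regression lines with and without antagonist.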

[7] = system: Mus musculus; experiment: Antinociceptive activity of perorally administered compound in phenyl-p-benzoquinone induced writhing mice; details: po
Outline: (§5)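 Female CD1 mice, groups of five to six, dosed orally by blunt intragastric needle (10 mL kg-1) 30 min before ip phenyl-p-benzoquinone 2.5 mg kg-1. Abdominal constrictions/hind-limb extensions counted over 2.5 min starting 10 min after PBQ. ED50 = dose halving writhes versus vehicle, by linear regression.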

[8] = system: Rodentia sp.; experiment: Antinociceptive activity in the hot plate test (central activity) in rodents, when compound administered subcutaneously at; details: sc
Outline: (§6)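 Male CFLP mice (Hacking and Churchill), groups of five to six, dosed sc at 10 mL kg-1 and placed on a copper surface held at 55 °C. Signs of discomfort (paw licking/shaking, jumping) were scored, with a 30-s cut-off. ED50 is the dose doubling response latency versus vehicle, estimated by parallel-line probit analysis.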

[9] = system: Mus musculus; experiment: (§7) Antinociceptive activity in the hot plate test (central activity) in rodents, when compound administered subcutaneously at 50 mg; outline: as §6
[10] = system: Mus musculus; experiment: Antinociceptive activity of subcutaneously administered compound (30 mg) in acetic acid (AA) induced writhing mice; outline: as §2
[11] = system: Mus musculus; experiment: (§8) Antinociceptive activity of subcutaneously administered compound (1 mg) in phenyl-p-benzoquinone induced writhing mice
Outline: (§9)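 Female CD1 mice (Charles River), groups of five to six, given vehicle or drug sc (10 mL kg-1) 30 min before ip phenyl-p-benzoquinone at 2.5 mg kg-1 (10 mL kg-1). Writhes were counted for 2.5 min from 10 min post-irritant. ED50, the dose giving a 50% reduction in writhes relative to vehicle, was obtained by linear regression.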

[12] = system: Mus musculus; experiment: (§10) Antinociceptive activity of subcutaneously administered compound (10 mg) in phenyl-p-benzoquinone induced writhing mice; outline: as §9
[13] = system: Mus musculus; experiment: Antinociceptive activity of subcutaneously administered compound (100 mg) in acetic acid (AA) induced writhing mice; outline: as §2
[14] = system: Rodentia sp.; experiment: Antinociceptive activity in the hot plate test (central activity) in rodents, when compound administered subcutaneously at 100 mg; outline: as §4
[15] = system: Mus musculus; experiment: as §8; outline: as §3; remark: listed apart in the source
[16] = system: Mus musculus; experiment: as §10; outline: as §3; remark: listed apart in the source
[17] = system: Mus musculus; experiment: Antinociceptive activity of perorally administered compound (50 mg) in phenyl-p-benzoquinone induced writhing mice; outline: as §5
[18] = system: Cavia porcellus; experiment: Inhibition of electrically induced contractions on the guinea pig ileum at […] after dosing.; outline: as §1
[19] = system: Rodentia sp.; experiment: as §7; outline: as §4
[20] = system: Rodentia sp.; experiment: Antinociceptive activity in the hot plate test (central activity) in rodents, when compound administered subcutaneously at 20 mg; outline: as §4
[21] = system: Mus musculus; experiment: Antinociceptive activity of subcutaneously administered compound (20 mg) in acetic acid (AA) induced writhing mice; outline: as §2
[22] = system: Mus musculus; experiment: Antinociceptive activity of subcutaneously administered compound (3 mg) in acetic acid (AA) induced writhing mice; outline: as §2
[23] = system: Mus musculus; experiment: Antinociceptive activity of subcutaneously administered compound (10) in phenyl-p-benzoquinone induced writhing mice; outline: as §3
[24] = Mus musculus, sc, read-out: ED50

SMILES: CC(=O)O.CCN(CCc1ccc(Br)cc1)C(=O)CNC(=O)[C@@H](CCCN=C(N)N)NC(=O)[C@H](Cc1ccc(O)cc1)N=C(N)N
- EC50 [1]: 0.216 µM
- ED50 [2]: 0.35 mg/kg
- ED50 [3, 24]: 3.4 mg/kg
- Inhibition [4]: 15%
- Inhibition [5]: 0%
- Ratio [6]: 1.5

SMILES: CC(=O)O.CCN(CCc1ccccc1F)C(=O)CNC(=O)[C@@H](CCCN=C(N)N)NC(=O)[C@H](Cc1ccc(O)cc1)N=C(N)N
- EC50 [1]: 0.0246 µM
- ED50 [7]: ~50 mg/kg
- ED50 [2]: 0.17 mg/kg
- ED50 [3, 24]: 0.9 mg/kg
- ED50 [8]: 22.2 mg/kg
- Ratio [6]: 9.8

SMILES: CC(=O)O.CCN(Cc1ccc(F)cc1)C(=O)CNC(=O)[C@@H](CCCN=C(N)N)NC(=O)[C@H](Cc1ccc(O)cc1)N=C(N)N
- EC50 [1]: 0.046 µM
- ED50 [2]: 0.32 mg/kg
- ED50 [3]: 1.7 mg/kg
- Inhibition [4]: 12%
- Inhibition [9]: 0%
- Ratio [6]: 6.4

SMILES: CC(=O)O.CCN(CCc1ccc(S(N)(=O)=O)cc1)C(=O)CNC(=O)[C@@H](CCCN=C(N)N)NC(=O)[C@H](Cc1ccc(O)cc1)N=C(N)N
- EC50 [1]: 4.9 µM
- Inhibition [10]: 0%

SMILES: CC(=O)O.CCN(CCc1ccc2ccccc2c1)C(=O)CNC(=O)[C@@H](CCCN=C(N)N)NC(=O)[C@H](Cc1ccc(O)cc1)N=C(N)N
- Inhibition [4]: 0%
- Inhibition [11]: 11%

SMILES: CC(=O)O.CCN(CCc1ccccc1C(F)(F)F)C(=O)CNC(=O)[C@@H](CCCN=C(N)N)NC(=O)[C@H](Cc1ccc(O)cc1)N=C(N)N
- EC50 [1]: 0.0284 µM
- Inhibition [12]: 40%
- Inhibition [4]: 0%

SMILES: CC(=O)O.CCN(CCc1ccc(Br)cc1)C(=O)CNC(=O)[C@@H](CCCN=C(N)N)NC(=O)[C@@H](N)Cc1ccc(O)cc1
- EC50 [1]: < 0.1 µM
- Inhibition [13]: 0%
- Inhibition [4]: 0%
- Inhibition [14]: 0%
- Inhibition [15]: 10%

SMILES: CC(=O)O.CCN(Cc1ccc([N+](=O)[O-])cc1)C(=O)CNC(=O)[C@@H](CCCN=C(N)N)NC(=O)[C@@H](N)Cc1ccc(O)cc1
- EC50 [1]: 0.0097 µM
- ED50 [2]: 0.02 mg/kg
- Inhibition [16]: 0%
- Inhibition [17]: 0%
- Inhibition [9]: 0%
- Ratio [6]: 2.8

SMILES: CC(=O)O.CCN(CCc1ccc(S(N)(=O)=O)cc1)C(=O)CNC(=O)[C@@H](CCCN=C(N)N)NC(=O)[C@@H](N)Cc1ccc(O)cc1
- EC50 [1]: 11 µM
- Inhibition [13]: 0%

SMILES: CC(=O)O.CCN(CCc1ccc([N+](=O)[O-])o1)C(=O)CNC(=O)[C@@H](CCCN=C(N)N)NC(=O)[C@@H](N)Cc1ccc(O)cc1
- Inhibition [4]: 0%
- Inhibition [15]: 0%

SMILES: CC(=O)O.CCN(CCNC(=O)[C@@H](CCCN=C(N)N)NC(=O)[C@@H](N)Cc1ccc(O)cc1)CCc1ccc([N+](=O)[O-])cc1
- Inhibition [18]: 25%

SMILES: CC(=O)O.CCN(Cc1ccccc1[N+](=O)[O-])C(=O)CNC(=O)[C@@H](CCCN=C(N)N)NC(=O)[C@@H](N)Cc1ccc(O)cc1
- EC50 [1]: 0.522 µM
- ED50 [2]: 6.1 mg/kg
- ED50 [3, 24]: 60.3 mg/kg
- Inhibition [19]: 0%
- Ratio [6]: 2.8

SMILES: CC(=O)O.CCN(CCc1ccccc1F)C(=O)CNC(=O)[C@@H](CCCN=C(N)N)NC(=O)[C@@H](N)Cc1ccc(O)cc1
- EC50 [1]: 0.022 µM
- ED50 [2]: 0.3 mg/kg
- ED50 [3, 24]: 13.7 mg/kg
- Inhibition [17]: 0%
- Inhibition [5]: 0%
- Ratio [6]: 13.3

SMILES: CC(=O)O.CCN(Cc1ccc(F)cc1)C(=O)CNC(=O)[C@@H](CCCN=C(N)N)NC(=O)[C@@H](N)Cc1ccc(O)cc1
- EC50 [1]: 0.0638 µM
- ED50 [2]: 0.09 mg/kg
- ED50 [3, 24]: 10.4 mg/kg
- Inhibition [20]: 0%
- Ratio [6]: 3.9

SMILES: CC(=O)O.CCN(CCc1cccs1)C(=O)CNC(=O)[C@@H](CCCN=C(N)N)NC(=O)[C@@H](N)Cc1ccc(O)cc1
- Inhibition [4]: 21%
- Inhibition [15]: 0%

SMILES: CC(=O)O.CCN(CCc1ccc([N+](=O)[O-])cc1)C(=O)CNC(=O)[C@@H](CCCN=C(N)N)NC(=O)[C@@H](N)Cc1ccc(O)cc1
- EC50 [1]: 0.0486 µM
- ED50 [7]: 43.5 mg/kg
- ED50 [2]: 3.1 mg/kg
- ED50 [3, 24]: 17.5 mg/kg
- Inhibition [14]: 0%
- Ratio [6]: 4.5

SMILES: CC(=O)O.CCN(CCCc1ccc([N+](=O)[O-])cc1)C(=O)CNC(=O)[C@@H](CCCN=C(N)N)NC(=O)[C@@H](N)Cc1ccc(O)cc1
- EC50 [1]: 1.8 µM
- Inhibition [10]: 0%

SMILES: CC(=O)O.CCN(CCc1ccc(Cl)c(Cl)c1)C(=O)CNC(=O)[C@@H](CCCN=C(N)N)NC(=O)[C@@H](N)Cc1ccc(O)cc1
- EC50 [1]: 0.0125 µM
- Inhibition [21]: 0%
- ED50 [3, 24]: 4.7 mg/kg
- Inhibition [4]: 0%
- Inhibition [14]: ~100%
- Ratio [6]: 0.5

SMILES: CC(=O)O.CCN(CCc1ccccc1[N+](=O)[O-])C(=O)CNC(=O)[C@@H](CCCN=C(N)N)NC(=O)[C@@H](N)Cc1ccc(O)cc1
- EC50 [1]: 0.118 µM
- ED50 [2]: 2.7 mg/kg
- ED50 [3, 24]: 31 mg/kg
- Inhibition [17]: 0%
- Inhibition [20]: 0%
- Ratio [6]: 6.4

SMILES: CC(=O)O.CCN(CCc1ccncc1)C(=O)CNC(=O)[C@@H](CCCN=C(N)N)NC(=O)[C@@H](N)Cc1ccc(O)cc1
- EC50 [1]: 0.569 µM
- Inhibition [22]: 0%

SMILES: CC(=O)O.CCN(CCc1ccc2ccccc2c1)C(=O)CNC(=O)[C@@H](CCCN=C(N)N)NC(=O)[C@@H](N)Cc1ccc(O)cc1
- Inhibition [4]: 0%
- Inhibition [15]: 27%

SMILES: CC(=O)O.CCN(Cc1ccc(-c2ccccc2)cc1)C(=O)CNC(=O)[C@@H](CCCN=C(N)N)NC(=O)[C@@H](N)Cc1ccc(O)cc1
- Inhibition [4]: 0%
- Inhibition [15]: 13%

SMILES: CC(=O)O.CCN(CCc1ccco1)C(=O)CNC(=O)[C@@H](CCCN=C(N)N)NC(=O)[C@@H](N)Cc1ccc(O)cc1
- Inhibition [4]: 0%
- Inhibition [15]: 0%

SMILES: CC(=O)O.CCN(CCc1ccccc1C(F)(F)F)C(=O)CNC(=O)[C@@H](CCCN=C(N)N)NC(=O)[C@@H](N)Cc1ccc(O)cc1
- EC50 [1]: 0.0721 µM
- Inhibition [4]: 0%
- Inhibition [23]: 33%

SMILES: CC(=O)O.CCN(CCc1ccc([N+](=O)[O-])o1)C(=O)CNC(=O)[C@@H](CCCN=C(N)N)NC(=O)[C@H](Cc1ccc(O)cc1)N=C(N)N
- Inhibition [4]: 15%
- Inhibition [15]: 17%
